Measurements as given in the EternaBench riboswitch data.

Assays:
[1] = test system: MS2 coat protein; assay: apparent Kd, MS2 coat protein; higher = weaker binding; RNA-MaP array; tryptophan 2.4 mM where present
In short: (§1)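 In 100 mM Tris-HCl pH 7.5, 80 mM KCl, 4 mM MgCl2, BSA, DTT, yeast tRNA and Tween-20, SNAP-549-labelled MS2 coat protein was titrated from 0.7 or 1.5 nM, doubling to 3 µM, over designs transcribed by stalled E. coli RNA polymerase on Illumina sequencing-chip clusters. This was done first without ligand, then with ligand held constant. After green signal was normalised to red-channel RNA signal and control-cluster median Fmax, the apparent Kd was taken as the median of filtered per-cluster binding-curve fits.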

[2] = test system: MS2 coat protein; assay: apparent Kd, MS2 coat protein; higher = weaker binding; RNA-MaP array; theophylline 2 mM where present
In short: as §1

[3] = designed as: OFF switch for tryptophan, no ligand
[4] = ligand present: tryptophan, designed as: OFF switch for tryptophan
[5] = designed as: ON switch for tryptophan, no ligand
[6] = ligand present: tryptophan, designed as: ON switch for tryptophan
[7] = designed as: OFF switch for theophylline, no ligand
[8] = ligand present: theophylline, designed as: OFF switch for theophylline
[9] = designed as: ON switch for theophylline, no ligand
[10] = ligand present: theophylline, designed as: ON switch for theophylline

Sequence	apparent Kd [1, 3] [nM]	apparent Kd [1, 4] [nM]	apparent Kd [1, 5] [nM]	apparent Kd [1, 6] [nM]	further results
GGAUCAGGAUCGGCCGCCACUGAUAGUGAUCCAACGACAUGAGGAUCACCCAUGUACAUUUUAAUCAGGACCGGGAUCAAGUUCC	129	209	–	–	–
CAUAUAUAAGCGGCCGCCACUUACUCAUGAGGUAACAACAUGAGGAUCACCCAUGUUUGAGGAUCAAGGACCGGGCUUAUAUAUG	–	–	28.3	18.3	–
ACAUGUUGGUGGUAUCUACGAAGGCGGAAACGAGGACCGGUACGGCCGCCACUCGGCGACAUGAGGAUCACCCAUGUGGUUAAAA	52.6	27.5	–	–	–
ACAUGAGGAUCACCCAUGUUAAACAGGGUGCGAGGACCGGUACGGCCGCCACUCGGACAUUAUUACGAGUGAAUGGUAACGAUGU	19.9	20	–	–	–
UUUAUUAUUGACUCGUUAUUGUUUUUGGAUCGAGGACCGGUACGGCCGCCACUCGUGAUAUACAUGAGGAUCACCCAUGUUAGCA	–	–	14.9	12.8	–
CACGCACGAUCGGCCGCCACUCAUGUAGCUUACAUGAGGAUCACCCAUGUAUUUUCUUUCUUUUAGAGGACCGGGAUCGUGCGUG	–	–	24.9	16.5	–
UUGUGGCGCUCGGCCGCCACUCCGACAUGAGGAUCACCCAUGUUCUACAUGAGGAUCACCCAUGUGAGGACCGGGAGACACUUCC	104	103	–	–	–
AAUACCGGAUCGGCCGCCACUGGUUGGCCCUGUGUACAUGAGGAUCACCCAUGUCCAUCCCAAGCCAGGACCGGGAUCUUUGUGU	–	–	16.7	10.1	–
UGAUACCAGUCGGCCGCCACUACAUGAGGAUCACCCAUGUAUCCUCAACUGCUAGAUACUAGCAGUAGGACCGGGACUGGUAUCU	307	1150	–	–	–
GUCCAAAGGUCGGCCGCCACUGUAGAGUGUGUUCUUUCACAUGAGGAUCACCCAUGUUGUUAUUAUAGGACCGGGAUUGUAGGAC	20.4	28.1	–	–	–
UAUAUAUAUCACGAACUGUGGUGUAUGUCUCGAGGACCGGUACGGCCGCCACUCGCGCGGCCUCACAUGAGGAUCACCCAUGUCC	89.2	113	–	–	–
AUAAAUAAGGCGGCCGCCACUAAUAUAUUAAUAUUUUAUAUCCGACAUGAGGAUCACCCAUGUGGUAGGACCGGGCCAAUAAUUA	–	–	26.2	25.8	–
CGAAUAUAGACGGCCGCCACUCUACAAACAUGAGGAUCACCCAUGUUCACAUAGUGGAAACACAUGAGGACCGGGUCAUAGGCAU	–	–	18.5	14	–
AGUCACUCGAGGUGAUCUGACGAGUGGCAACGAGGACCGGUACGGCCGCCACUCGAAUAAACAUGAGGAUCACCCAUGUACAAAU	–	–	213	196	–
CUACAUUUGUAGAAACCGGUCACCGUUACUCGAGGACCGGUACGGCCGCCACUCGUGUCACGUGAUACAUGAGGAUCACCCAUGU	–	–	37.4	31.3	–
CUGCCUGCCUCACAUGAGGAUCACCCAUGUCGAGGACCGGUACGGCCGCCACUCGUCGUCGGUAAUACAGGCAUUGAAUAAUAUA	10.3	37.5	–	–	–
GCAUCCUAGUCGGCCGCCACUGCACGAUCAGUGGCAGAUCGUCAACAUGAGGAUCACCCAUGUAGCAGGACCGGGACUAGGAUGC	–	–	17.6	24.6	–
ACAUUGCGCUCGGCCGCCACUGCCUUAUGAUUAUAAGGAUUAAUGAACAUGAGGAUCACCCAUGUCAGGACCGGGAGCGAACCAU	–	–	13.7	13.4	–
GUGUUAUGGUCGGCCGCCACUCUGACAUGAGGAUCACCCAUGUUGUACAUGAGGAUCACCCAUGUGAGGACCGGGACACGUGCGA	401	442	–	–	–
GCAUCCUAGUCGGCCGCCACUGCAUGUAGGCAGUGCUGCUACAAACAUGAGGAUCACCCAUGUAGCAGGACCGGGACUAGGAUGC	–	–	15	13.1	–
UAUCUACAUGAAUAGGUUAUUCGAUUAUUUCGAGGACCGGUACGGCCGCCACUCGUUAACAUAUACAUGAGGAUCACCCAUGUUA	–	–	16.9	15.9	–
GUUUAAAGGUCGGCCGCCACUGUAGGAUGUGUUCUUUCACAUGAGGAUCACCCAUGUUGUUAUUAUAGGACCGGGAUUUUAGGAC	27.1	22.4	–	–	–
UCGUUAUGGUCGGCCGCCACUCGCGGAGAGCAUAGCUCAAACAUGAGGAUCACCCAUGUAUCAUGGAGGACCGGGACCAUAACGU	–	–	31.9	14	–

Sequence	apparent Kd [1, 3] [nM]	apparent Kd [1, 4] [nM]	apparent Kd [1, 5] [nM]	apparent Kd [1, 6] [nM]	further results
UUAGUAACGACGGCCGCCACUGGAUAUGAACAUGAGGAUCACCCAUGUAGAGAUCCUAGAAUAAACAGGACCGGGUCUGAUAAUA	17.2	53.4	–	–	–
UUCACAUGAUCUGAAUAUACAGAAAAGAAACGAGGACCGGUACGGCCGCCACUCGUGCCGGAAACAUGAGGAUCACCCAUGUGUU	24.2	22	–	–	–
GUUUUGGGAUCGGCCGCCACUACAUGAGGAUCACCCAUGUGGACAAAUAGGGUUUUUAAGCUCGGUAGGACCGGGAUUCGAACAU	18.1	67.5	–	–	–
UGUCAUGGAAACAUGACUGGUUCUACCGGUCGAGGACCGGUACGGCCGCCACUCGAUUGGUGGCACAUGAGGAUCACCCAUGUUA	–	–	28.2	30	–
CGCCACAUGAGGAUCACCCAUGUCUUGGCGCGAGGACCGGUACGGCCGCCACUCGCGUUUCAGUGAGCGCAUGCGUCCUUGGUAU	18.3	26.1	–	–	–
AGAUUCGACACGGCCGCCACUCGUGGUGGAUUACCUAGUGUCGAACAUGAGGAUCACCCAUGUACGAGGACCGGGUGUUGAGUCU	75	200	–	–	–
UGUGUGUGACCAGGAAAUGGUCACACACAGCGAGGACCGGUACGGCCGCCACUCGGCCGUACAUGAGGAUCACCCAUGUCGGGUA	–	–	674	741	–
GGAGCUACGUCGGCCGCCACUAGCGGAUAUUACGUGUACAUGAGGAUCACCCAUGUAAUACGGUUUAGGACCGGGACGUAGCUCC	17.3	16.5	–	–	–
AGCCGGAUUACGGCCGCCACUGUAGACGUGACGAAAGUCGCGUCAACAUGAGGAUCACCCAUGUACAGGACCGGGUGGUCAGGCG	–	–	173	41.2	–
AAUCGUAAGGCGGCCGCCACUACACAUGAGGAUCACCCAUGUCUCGCAGGCUUGCGUUGGGAUAGUAGGACCGGGCCAGUAAUAA	25.1	21.8	–	–	–
AAUGUAUGGCACAUGAGGAUCACCCAUGUGCGAGGACCGGUACGGCCGCCACUCGGUCGUGGGUUCUUAUUACUAUACAUUAAUG	10.7	12.3	–	–	–
UACAUGAGGAUCACCCAUGUAUUGCCGGUACGAGGACCGGUACGGCCGCCACUCGGAGCAUGAGGAUCACCCAUGUGCUGCUAUG	–	–	66.2	51.8	–
CUAUAAGUACCGGUCCUCAGAUCCUCAUGACGAGGACCGGUACGGCCGCCACUCGAAACAUGAGGAUCACCCAUGUAAUAAUACC	35.5	19.9	–	–	–
AUCUUUGGCGAUCUGGGAAAACCAGAUCGACGAGGACCGGUACGGCCGCCACUCGUGUAUAAUAUACAUGAGGAUCACCCAUGUA	–	–	47.5	30.5	–
AGAGCAUUGACGGCCGCCACUCGUGUCACAUGAGGAUCACCCAUGUGAUGGGUGAUAGCCCGGUUGAGGACCGGGUCAAUGCUCA	–	–	13.7	19.2	–
GGUAUAUAGGCGGCCGCCACUGAUUUUCAUAUAUAUAUAACAUGAGGAUCACCCAUGUAGAUAUACAGGACCGGGCCUAUAUAUU	–	–	14.9	12.8	–
GUAUGGAAACAUACUUGGGUAUCAUGAGAUACCAGUACAGAAAUGUACCCUUGGCAGCUCAAGCAUACAUGAGGAUCACCCAUGU	–	–	–	–	apparent Kd [2, 7]: 18 nM; apparent Kd [2, 8]: 27.1 nM
GAGCUGAUGUAGAGAAUAAAUAUAAGAGAUACCAGUACAGAAAUGUACCCUUGGCAGCUCAACUUUACAUGAGGAUCACCCAUGU	–	–	–	–	apparent Kd [2, 7]: 13.9 nM; apparent Kd [2, 8]: 18.8 nM
UUAAUGGAGCUUUAAUUUACGAUUUCUGAUACCAGUGUUUCAUUUCACCCUUGGCAGCAGUGACAUGAGGAUCACCCAUGUAAUA	–	–	–	–	apparent Kd [2, 9]: 25.4 nM; apparent Kd [2, 10]: 23.5 nM
CGAUCUUUCGAAAGAAGGAUCGAGUCUGAUACCAGAGACGAAAGUCUCCCUUGGCAGCAGUGCCAACAUGAGGAUCACCCAUGUU	–	–	–	–	apparent Kd [2, 9]: 15.8 nM; apparent Kd [2, 10]: 15.5 nM
UGAUCCUGCAGGGAUACCAGCGCCGCUUGAUAACUGUGCACAUGAGGAUCACCCAUGUAGCGCCCUUGGCAGCCCAGCUAGAGGG	–	–	–	–	apparent Kd [2, 9]: 25.4 nM; apparent Kd [2, 10]: 23 nM
AGCGACAUGCGUGAUACCAGCUACAUGAGGAUCACCCAUGUACGUAGGAAACUACUGUGUAGCCCUUGGCAGCAUAGUGCAUGUC	–	–	–	–	apparent Kd [2, 7]: 12.6 nM; apparent Kd [2, 8]: 57.1 nM
